Reference: ChEMBL document CHEMBL4028867, “Design, Synthesis, and Characterization of N-Oxide-Containing Heterocycles with in Vivo Sterilizing Antitubercular Activity” (J Med Chem, 2017)
≈ marks a conversion by molar mass, not a printed value. Calls of active or inactive are those of the source. No cut-off for these calls is given here.

Columns and labels:
[1] = test system: Mycobacterium tuberculosis; assay: Antitubercular activity against replicating stage Mycobacterium tuberculosis H37Rv ATCC 27294 after 7 days by Resazurin microtiter assay; type: functional; details: H37Rv ATCC 27294, 168 h
MRC5 = assay: Cytotoxicity against human MRC5 cells assessed as reduction in cell viability after 24 hrs by fluorescence assay; type: cell-based; details: MRC5, 24 h
How it was run: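 MRC-5 human lung fibroblasts; cytotoxicity reported as IC50.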

[2] = Selectivity index, ratio of IC50 for human MRC5 cells to IC50 for replicating stage Mycobacterium tuberculosis H37Rv ATCC 27294; type: toxicity; details: read-out: Selectivity Index
[3] = n-Octanol/water partition coefficient, log P of the compound by HPLC analysis; type: physicochemical
How it was run: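 Log P from n-octanol/water partition coefficient determined by HPLC method.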

Staphylococcus aureus = assay: Antimicrobial activity against Staphylococcus aureus ATCC 29213 at 200 uM incubated for 16 hrs; type: functional
Candida albicans = assay: Antimicrobial activity against Candida albicans ATCC 10231 at 200 uM incubated for 48 hrs; type: functional
Escherichia coli = assay: Antimicrobial activity against Escherichia coli ATCC 25922 at 200 uM incubated for 16 hrs; type: functional
[4] = test system: Mycobacterium tuberculosis; assay: Antitubercular activity against dormant stage Mycobacterium tuberculosis H37Rv ATCC 27294 incubated for 10 days in anaerobic condition followed by incubation for 28 hrs in ambient gaseous condition measured after day 11 by two fold serial dilution assay; type: functional
[5] = test system: Mycobacterium tuberculosis; assay: Growth inhibition of Mycobacterium tuberculosis H37Rv exposed to plasma from BALB/c mouse treated with 20 mg/kg, po administered through carboxymethylcellulose vehicle as single oral dose per gavage after 0.3 hrs by Resazurin microtiter assay; type: functional; details: read-out: GI
How it was run: (§1)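 The microemulsion was 10% cholesterol, 10% phosphatidylcholine/sodium oleate/polyoxyl 40 hydrogenated castor oil (3:6:8) and 80% phosphate buffer pH 7.4. Plasma taken at 0.3, 1, 2 or 4 h was tested by REMA for % Mtb growth inhibition, and plasma level was estimated against the in-vitro REMA MIC.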

[6] = test system: Mycobacterium tuberculosis; assay: Antitubercular activity against Mycobacterium tuberculosis H37Rv ATCC 27294 under acidic pH 6 condition; type: functional
[7] = test system: Mycobacterium tuberculosis; assay: Antitubercular activity against Mycobacterium tuberculosis H37Rv ATCC 27294 under normal pH 6.8 condition; type: functional
[8] = test system: Mycobacterium tuberculosis; assay: Growth inhibition of Mycobacterium tuberculosis H37Rv exposed to plasma from BALB/c mouse treated with 20 mg/kg, po administered through carboxymethylcellulose vehicle as single oral dose per gavage after 4 hrs by Resazurin microtiter assay; type: functional; details: read-out: GI; how it was run: as §1
[9] = test system: Mycobacterium tuberculosis; assay: Growth inhibition of Mycobacterium tuberculosis H37Rv exposed to plasma from BALB/c mouse treated with 20 mg/kg, po administered through microemulsion vehicle as single oral dose per gavage after 1 hr by Resazurin microtiter assay; type: functional; details: read-out: GI; how it was run: as §1
[10] = test system: Mycobacterium tuberculosis; assay: Growth inhibition of Mycobacterium tuberculosis H37Rv exposed to plasma from BALB/c mouse treated with 20 mg/kg, po administered through carboxymethylcellulose vehicle as single oral dose per gavage after 1 hr by Resazurin microtiter assay; type: functional; details: read-out: GI; how it was run: as §1
[11] = test system: Mycobacterium tuberculosis; assay: Growth inhibition of Mycobacterium tuberculosis H37Rv exposed to plasma from BALB/c mouse treated with 20 mg/kg, po administered through carboxymethylcellulose vehicle as single oral dose per gavage after 2 hrs by Resazurin microtiter assay; type: functional; details: read-out: GI; how it was run: as §1
[12] = test system: Mycobacterium tuberculosis; assay: Growth inhibition of Mycobacterium tuberculosis H37Rv exposed to plasma from BALB/c mouse treated with 20 mg/kg, po administered through microemulsion vehicle as single oral dose per gavage after 0.3 hrs by Resazurin microtiter assay; type: functional; details: read-out: GI; how it was run: as §1
[13] = test system: Mycobacterium tuberculosis; assay: Growth inhibition of Mycobacterium tuberculosis H37Rv exposed to plasma from BALB/c mouse treated with 20 mg/kg, po administered through microemulsion vehicle as single oral dose per gavage after 4 hrs by Resazurin microtiter assay; type: functional; details: read-out: GI; how it was run: as §1
[14] = test system: Mycobacterium tuberculosis; assay: Growth inhibition of Mycobacterium tuberculosis H37Rv exposed to plasma from BALB/c mouse treated with 20 mg/kg, po administered through microemulsion vehicle as single oral dose per gavage after 2 hrs by Resazurin microtiter assay; type: functional; details: read-out: GI; how it was run: as §1

SMILES | MIC90 [1] [µM] | IC50 (MRC5) [µM] | selectivity ratio [2] | logP [3] | further results
O=C(N/N=C/c1ccc2no[n+]([O-])c2c1)c1ccccc1 | 8.3 (≈ 2.34 µg/mL) | 130 | 15.6 | 2.2 | 
O=C(N/N=C/c1ccc2no[n+]([O-])c2c1)c1cccc(O)c1 | > 62 |  |  | 1.2 | 
COc1ccc(-c2c(C#N)[n+]([O-])c3cc(C4OCCO4)ccc3[n+]2[O-])cc1 | 12 (≈ 4.38 µg/mL) | 15 | 1.2 | 1.4 | 
O=C(N/N=C/c1ccc2no[n+]([O-])c2c1)c1ccccc1O | > 62 |  |  | 1.3 | 
O=C(N/N=C/c1ccc2no[n+]([O-])c2c1)c1ccc(O)cc1 | > 62 |  |  | 1.2 | Activity (Staphylococcus aureus): inactive; Activity (Candida albicans): inactive; Activity (Escherichia coli): inactive
O=C(N/N=C/c1ccc2no[n+]([O-])c2c1)c1ccc([N+](=O)[O-])cc1 | 5.29 (≈ 1.73 µg/mL) |  |  | 0.9 | Activity (Staphylococcus aureus): inactive; Activity (Candida albicans): inactive; Activity (Escherichia coli): inactive
Cc1ccc(-c2c(C#N)[n+]([O-])c3cc(C4OCCO4)ccc3[n+]2[O-])cc1 | 16.5 (≈ 5.76 µg/mL) | 17.2 | 1.1 | 1.6 | 
Nc1ccc(C(=O)N/N=C/c2ccc3no[n+]([O-])c3c2)cc1 | 10.7 (≈ 3.17 µg/mL) | 841 | 78.9 | 1.2 | Activity (Staphylococcus aureus): inactive; Activity (Candida albicans): inactive; MIC90 [4]: > 10 µM; Activity (Escherichia coli): inactive
N#Cc1c(-c2ccc(OC(F)(F)F)cc2)[n+]([O-])c2ccc(C3OCCO3)cc2[n+]1[O-] | 15.4 (≈ 6.46 µg/mL) | 66.8 | 4.3 | 2.2 | 
NC(=O)c1c(COc2cccc(/C=N/NC(=O)c3ccncc3)c2)no[n+]1[O-] | 0.4 (≈ 0.153 µg/mL) | 1280 | 3200 | 1.3 | MIC90 [4]: 4.2 µM (≈ 1.61 µg/mL)
N#Cc1c(-c2ccccc2)[n+]([O-])c2ccc(C3OCCO3)cc2[n+]1[O-] | 30.8 (≈ 10.3 µg/mL) | 31.9 | 0.9 | 0.7 | 
N#Cc1c(-c2cccs2)[n+]([O-])c2ccc(C3OCCO3)cc2[n+]1[O-] | 12.1 (≈ 4.13 µg/mL) | 17.3 | 1.4 | 1.9 | 
CO[C@H]1/C=C/O[C@@]2(C)Oc3c(C)c(O)c4c(O)c(c(/C=N/N5CCN(C)CC5)c(O)c4c3C2=O)NC(=O)/C(C)=C\C=C\[C@H](C)[C@H](O)[C@@H](C)[C@@H](O)[C@@H](C)[C@H](OC(C)=O)[C@@H]1C [RIFAMPIN] |  |  |  |  | inhibition in vivo at 20 mg/kg [5]: 73.7%; MIC90 [6]: 0.02 µM (≈ 0.0165 µg/mL); MIC90 [7]: 0.05 µM (≈ 0.0411 µg/mL); inhibition in vivo at 20 mg/kg [8]: 68%; inhibition in vivo at 20 mg/kg [9]: 63%; inhibition in vivo at 20 mg/kg [10]: 84%; inhibition in vivo at 20 mg/kg [11]: 62.3%; inhibition in vivo at 20 mg/kg [12]: 66.3%; inhibition in vivo at 20 mg/kg [13]: 91%; inhibition in vivo at 20 mg/kg [14]: 76.3%
N#Cc1c(-c2ccccc2)[n+]([O-])c2ccc(/C=N/NC(=O)c3ccncc3)cc2[n+]1[O-] | 39.7 (≈ 16.3 µg/mL) | 21 | 0.5 | 1 | 
NNC(=O)c1ccncc1 [ISONIAZID] | 0.1 (≈ 0.0137 µg/mL) |  |  |  | MIC90 [4]: 1.11 µM (≈ 0.152 µg/mL)
Nc1cccc(C(=O)N/N=C/c2ccc3no[n+]([O-])c3c2)c1 | 17.8 (≈ 5.29 µg/mL) | 82.1 | 4.6 | 1.4 | 
Nc1ccccc1C(=O)N/N=C/c1ccc2no[n+]([O-])c2c1 | 12.3 (≈ 3.66 µg/mL) | 122 | 9.9 | 2 | 
N#Cc1c(-c2ccco2)[n+]([O-])c2ccc(C3OCCO3)cc2[n+]1[O-] | 5.2 (≈ 1.69 µg/mL) | 35.7 | 6.8 | 2 | 
NC(=O)c1c(COc2ccc(/C=N/NC(=O)c3ccncc3)cc2)no[n+]1[O-] | 0.43 (≈ 0.164 µg/mL) | 1160 | 2700 | 1.3 | MIC90 [4]: 2.04 µM (≈ 0.78 µg/mL)
CC(C)(C)c1ccc(C(=O)N/N=C/c2ccc3no[n+]([O-])c3c2)cc1 | 3.9 (≈ 1.32 µg/mL) | 25.2 | 6.3 | 3.8 | 
N#Cc1c(-c2ccc(F)cc2)[n+]([O-])c2ccc(C3OCCO3)cc2[n+]1[O-] | 24.3 (≈ 8.59 µg/mL) | 21.8 | 0.9 | 1.3 | 
N#Cc1c(-c2ccc(Cl)cc2)[n+]([O-])c2ccc(C3OCCO3)cc2[n+]1[O-] | 16.2 (≈ 5.99 µg/mL) | 12.6 | 0.8 | 1.8 | 
NC(=O)c1c(COc2ccccc2/C=N/NC(=O)c2ccncc2)no[n+]1[O-] | 0.42 (≈ 0.161 µg/mL) | 854 | 2030 | 1.3 | MIC90 [4]: 7.72 µM (≈ 2.95 µg/mL)
